Measurements from ChEMBL document CHEMBL1140915, “Second-generation highly potent and selective inhibitors of the hepatitis C virus NS3 serine protease” (J Med Chem, 2009).

Columns and labels:
[1] = Inhibition of HCV NS3 protease in absence of human serum; parameters: species or system Hepacivirus hominis
In short: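 Continuous enzymatic assay using NS4A-tethered single-chain HCV NS3 serine protease, without human serum. Ki* is the equilibrium constant, which includes the reversible covalent ketone–serine bond. Compounds were tested as P1 diastereomer mixtures (2:1 to 1:2) that equilibrate rapidly under assay conditions.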

Hepatitis C virus = experiment: Antiviral activity against HCV assessed as inhibition of virus replication by cell based assay in absence of human serum; assay type: functional, Hepacivirus hominis
In short: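 Replicon-based cellular assay run without human serum. EC90 is the concentration that inhibits replicon replication by 90%. Compounds were tested as rapidly equilibrating P1 diastereomer mixtures.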

[2] = Selectivity for HCV NS3 protease over human neutrophil elastase
In short: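 Compounds were also assayed against human neutrophil elastase. Selectivity is expressed as the HNE/HCV ratio of the two enzyme potencies.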

[3] = AUC in rat at 10 mg/kg, po administered with 20% HPBCD; assay type: ADME, organism-based; parameters: dose 10 mg/kg, route oral; settings: plasma
[4] = Bioavailability in monkey at 3 mg/kg, po administered with 0.4% hydroxypropyl methylcellulose; assay type: ADME, organism-based, Macaca mulatta; settings: rhesus monkey, in vivo

SMILES | Ki [1] [nM] | EC90 (Hepatitis C virus) [nM] | Ratio [2] | AUC [3] [µM·h] | bioavailability [4] [%]
C=CCNC(=O)C(=O)C(CC1CCC1)NC(=O)[C@@H]1[C@@H]2[C@H](CN1C(=O)[C@@H](NC(=O)N[C@@H](CN1C(=O)CC(C)(C)CC1=O)C(C)(C)C)C(C)(C)C)C2(C)C (some centres undefined) | 7 | 40 | 6400 | – | –
CCCCC(NC(=O)[C@@H]1[C@@H]2[C@H](CN1C(=O)[C@@H](NC(=O)N[C@@H](CN1C(=O)CC(C)(C)CC1=O)C(C)(C)C)C(C)(C)C)C2(C)C)C(=O)C(=O)NC1CC1 (some centres undefined) | 5 | 30 | 6100 | – | –
C=CCNC(=O)C(=O)C(CCCC)NC(=O)[C@@H]1[C@@H]2[C@H](CN1C(=O)[C@@H](NC(=O)N[C@@H](CN1C(=O)CCCC1=O)C(C)(C)C)C(C)(C)C)C2(C)C (some centres undefined) | 8 | 150 | 69000 | 0.44 | –
C=CCNC(=O)C(=O)C(CCCC)NC(=O)[C@@H]1[C@@H]2[C@H](CN1C(=O)[C@@H](NC(=O)N[C@@H](CN1C(=O)C3CC3C1=O)C(C)(C)C)C(C)(C)C)C2(C)C (some centres undefined) | 5 | 70 | 9500 | – | –
CCCCC(NC(=O)[C@@H]1[C@@H]2[C@H](CN1C(=O)[C@@H](NC(=O)N[C@@H](CN1C(=O)CC(C)(C)CC1=O)C(C)(C)C)C(C)(C)C)C2(C)C)C(=O)C(=O)NCc1ccccc1 (some centres undefined) | 14 | 40 | 1100 | – | –
C=CCNC(=O)C(=O)C(CCCC)NC(=O)[C@@H]1[C@@H]2[C@H](CN1C(=O)[C@@H](NC(=O)N[C@@H](CN1C(=O)c3ccccc3C1=O)C(C)(C)C)C(C)(C)C)C2(C)C (some centres undefined) | 30 | 750 | 500 | – | –
CCCCC(NC(=O)[C@@H]1[C@@H]2[C@H](CN1C(=O)[C@@H](NC(=O)N[C@@H](CN1C(=O)CC(C)(C)CC1=O)C(C)(C)C)C(C)(C)C)C2(C)C)C(=O)C(=O)NCc1ccccn1 (some centres undefined) | 22 | 80 | 2500 | – | –
C=CCNC(=O)C(=O)C(CCCC)NC(=O)[C@@H]1[C@@H]2[C@H](CN1C(=O)C(NC(=O)NC(CN1C(=O)CC(C)(C)CC1=O)C(C)(C)C)C1Cc3ccccc3C1)C2(C)C (single isomer, unassigned) | 4 | 100 | 1800 | – | –
C#CCCC(NC(=O)[C@@H]1[C@@H]2[C@H](CN1C(=O)[C@@H](NC(=O)NC(CN1C(=O)CC(C)(C)CC1=O)C(C)(C)C)C(C)(C)C)C2(C)C)C(=O)C(=O)NCC=C (single isomer, unassigned) | 2 | 40 | 230 | – | –
C=CCNC(=O)C(=O)C(CCCC)NC(=O)[C@@H]1[C@@H]2[C@H](CN1C(=O)[C@@H](NC(=O)NC(CN1C(=O)CC(C)(C)CC1=O)C(C)(C)C)C1CCCCC1)C2(C)C (single isomer, unassigned) | 2 | 45 | 2400 | 0.45 | –
C=CCNC(=O)C(=O)C(CCC1CC1)NC(=O)[C@@H]1[C@@H]2[C@H](CN1C(=O)[C@@H](NC(=O)NC(CN1C(=O)CC(C)(C)CC1=O)C(C)(C)C)C(C)(C)C)C2(C)C (single isomer, unassigned) | 7 | 30 | 11000 | 0.5 | –
CCCCC(NC(=O)[C@@H]1[C@@H]2[C@H](CN1C(=O)[C@@H](NC(=O)NC(CN1C(=O)CC(C)(C)CC1=O)C(C)(C)C)C(C)(C)C)C2(C)C)C(=O)C(=O)NCc1cccs1 (single isomer, unassigned) | 12 | 100 | 900 | – | –
C=CCNC(=O)C(=O)C(CCCC)NC(=O)[C@@H]1[C@@H]2[C@H](CN1C(=O)[C@@H](NC(=O)NC(CN1C(=O)COCC1=O)C(C)(C)C)C(C)(C)C)C2(C)C (single isomer, unassigned) | 8 | 500 | 7200 | – | –
C=CCNC(=O)C(=O)C(CCCC)NC(=O)[C@@H]1[C@@H]2[C@H](CN1C(=O)[C@@H](NC(=O)NC(CN1C(=O)CC3(CCCC3)CC1=O)C(C)(C)C)C(C)(C)C)C2(C)C (single isomer, unassigned) | 6 | 200 | 3800 | – | –
CCCCC(NC(=O)[C@@H]1[C@@H]2[C@H](CN1C(=O)[C@@H](NC(=O)NC(CN1C(=O)CC(C)(C)CC1=O)C(C)(C)C)C(C)(C)C)C2(C)C)C(=O)C(=O)NCCC (single isomer, unassigned) | 21 | 80 | 910 | – | –
CCCCC(NC(=O)[C@@H]1[C@@H]2[C@H](CN1C(=O)[C@@H](NC(=O)NC(CN1C(=O)CC(C)(C)CC1=O)C(C)(C)C)C(C)(C)C)C2(C)C)C(=O)C(=O)NCC (single isomer, unassigned) | 13 | 70 | 8200 | – | –
C=CCNC(=O)C(=O)C(CCCC)NC(=O)[C@@H]1[C@@H]2[C@H](CN1C(=O)C(NC(=O)NC(CN1C(=O)CC(C)(C)CC1=O)C(C)(C)C)C1(C)Cc3ccccc3C1)C2(C)C (single isomer, unassigned) | 32 | 80 | 220 | – | –
C=CCNC(=O)C(=O)C(CCCC)NC(=O)[C@@H]1[C@@H]2[C@H](CN1C(=O)C(NC(=O)NC(CN1C(=O)CC(C)(C)CC1=O)C(C)(C)C)C1(C)CCCCC1)C2(C)C (single isomer, unassigned) | 4 | 45 | 1000 | – | –
C=CCNC(=O)C(=O)C(CCCC)NC(=O)[C@@H]1[C@@H]2[C@H](CN1C(=O)[C@@H](NC(=O)NC(CN1C(=O)CN(c3ccccc3)CC1=O)C(C)(C)C)C(C)(C)C)C2(C)C (single isomer, unassigned) | 12 | 100 | 90 | – | –
C=CCNC(=O)C(=O)C(CCCC)NC(=O)[C@@H]1[C@@H]2[C@H](CN1C(=O)[C@@H](NC(=O)NC(CN1C(=O)CC(C)(CC)CC1=O)C(C)(C)C)C(C)(C)C)C2(C)C (single isomer, unassigned) | 8 | 40 | 2500 | – | –
C=CCNC(=O)C(=O)C(CCC)NC(=O)[C@@H]1[C@@H]2[C@H](CN1C(=O)[C@@H](NC(=O)NC(CN1C(=O)CC(C)(C)CC1=O)C(C)(C)C)C(C)(C)C)C2(C)C (single isomer, unassigned) | 4 | 40 | 1600 | – | –
C=CCNC(=O)C(=O)C(CCCC)NC(=O)[C@@H]1[C@@H]2[C@H](CN1C(=O)[C@@H](NC(=O)NC(CN1C(=O)C3CCC(C3)C1=O)C(C)(C)C)C(C)(C)C)C2(C)C (single isomer, unassigned) | 6 | 60 | 7000 | – | –
CC(C)(C)NC(=O)N[C@H](C(=O)N1C[C@H]2[C@@H]([C@H]1C(=O)NC(CC1CCC1)C(=O)C(N)=O)C2(C)C)C(C)(C)C (some centres undefined) [BOCEPREVIR] | 14 | 350 | – | – | 4

Continued, values first:

Ki [1] [nM] | EC90 (Hepatitis C virus) [nM] | Ratio [2] | AUC [3] [µM·h] | bioavailability [4] [%] | SMILES
19 | 250 | 1200 | – | – | C=CCNC(=O)C(=O)C(CCCC)NC(=O)[C@@H]1[C@@H]2[C@H](CN1C(=O)[C@@H](NC(=O)N[C@@H](CN1C(=O)CN(C)C1=O)C(C)(C)C)C(C)(C)C)C2(C)C (some centres undefined)
11 | 250 | 2500 | – | – | C=CCNC(=O)C(=O)C(CCCC)NC(=O)[C@@H]1[C@@H]2[C@H](CN1C(=O)[C@@H](NC(=O)N[C@@H](CN1C(=O)NC(C)(C)C1=O)C(C)(C)C)C(C)(C)C)C2(C)C (some centres undefined)
7 | 35 | 3100 | – | – | C=CCNC(=O)C(=O)C(CCCC)NC(=O)[C@@H]1[C@@H]2[C@H](CN1C(=O)[C@@H](NC(=O)N[C@@H](CN1C(=O)CCC(C)(C)C1=O)C(C)(C)C)C(C)(C)C)C2(C)C (some centres undefined)
4 | 150 | 4300 | – | – | C=CCNC(=O)C(=O)C(CCCC)NC(=O)[C@@H]1[C@@H]2[C@H](CN1C(=O)[C@@H](NC(=O)NC(CN1C(=O)CCNC1=O)C(C)(C)C)C(C)(C)C)C2(C)C (single isomer, unassigned)
8 | 60 | 1600 | – | – | C=CCNC(=O)C(=O)C(CCCC)NC(=O)[C@@H]1[C@@H]2[C@H](CN1C(=O)[C@@H](NC(=O)NC(CN1C(=O)N(C)C(C)(C)C1=O)C(C)(C)C)C(C)(C)C)C2(C)C (single isomer, unassigned)
4 | 40 | 9300 | 1.58 | – | C=CCNC(=O)C(=O)C(CCCC)NC(=O)[C@@H]1[C@@H]2[C@H](CN1C(=O)[C@@H](NC(=O)NC(CN1C(=O)CC(C)(C)CC1=O)C(C)(C)C)C(C)(C)C)C2(C)C (single isomer, unassigned)
8 | 1000 | 1200 | – | – | C=CCNC(=O)C(=O)C(CCCC)NC(=O)[C@@H]1[C@@H]2[C@H](CN1C(=O)[C@@H](NC(=O)NC(CN1C(=O)CNC1=O)C(C)(C)C)C(C)(C)C)C2(C)C (single isomer, unassigned)
7 | 60 | 1400 | – | – | C=CCNC(=O)C(=O)C(CCCC)NC(=O)[C@@H]1[C@@H]2[C@H](CN1C(=O)[C@@H](NC(=O)NC(CN1C(=O)CCN(C)C1=O)C(C)(C)C)C(C)(C)C)C2(C)C (single isomer, unassigned)
6 | 40 | 9500 | 0.36 | – | C=CCNC(=O)C(=O)C(CCCC)NC(=O)[C@@H]1[C@@H]2[C@H](CN1C(=O)[C@@H](NC(=O)NC(CN1C(=O)CN(C)CC1=O)C(C)(C)C)C(C)(C)C)C2(C)C (single isomer, unassigned)
13 | 230 | 2000 | – | – | C=CCNC(=O)C(=O)C(CCCC)NC(=O)[C@@H]1[C@@H]2[C@H](CN1C(=O)[C@@H](NC(=O)NC(CN1C(=O)CCC1=O)C(C)(C)C)C(C)(C)C)C2(C)C (single isomer, unassigned)
